# An excerpt weighted towards active compounds, which were near 2.9% of everything screened.
# Apaf-1 inh: human Apaf-1 inhibition; reconstituted apoptosome caspase-3 activity, DEVD-Rh110 fluorescence; O14727; AID 489030; inhibition, % at 20 µM; 330,000 compounds, 0.71% hits; active means inhibition of at least 40% at 20 µM;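 further: plate controls were DMSO wells for no effect and DEVD-CHO caspase inhibitor wells for full effect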
#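 Assay system: Apoptosome proteins | Medium: pH 7.5 Hepes buffer with CHAPS, BSA, DTT | Also added: Cytochrome c and DEVD-Rh110 substrate | Times: 30 min plus 50 min, RT | Detection: Rhodamine 110 fluorescence at Ex 480/Em 540 nm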
# EBNA-1 inhibitor: blocks EBNA-1 binding to DNA; EBNA-1 DNA binding, fluorescence polarization; inhibition, % at 14.8 µM; 300,000 compounds, 0.34% hits; AID 1950; in the data active means inhibition above about 28%
# ZTA counter: counter-screen for EBNA-1 inhibitors: inhibitors of Epstein-Barr virus ZTA | P03206 | inhibition, % at 11 µM | 320,000 compounds, 0.15% hits | ZTA-DNA binding, fluorescence polarization; in the data active means inhibition above about 33%
# UBC13 inh: blocks human UBC13 polyubiquitin chain formation; TR-FRET; 330,000 compounds, 0.47% hits; inhibition, % at 20 µM; in the data active means inhibition above about 45%, passing the limit was not always enough
# Target sequence (P61088 whole entry, looked up): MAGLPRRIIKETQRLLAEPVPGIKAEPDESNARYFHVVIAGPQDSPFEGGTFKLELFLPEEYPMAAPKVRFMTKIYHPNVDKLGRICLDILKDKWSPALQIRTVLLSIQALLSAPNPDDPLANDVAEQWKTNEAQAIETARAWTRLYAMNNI
# PfM18AAP inh-1: blocks P. falciparum M18 aspartyl aminopeptidase | recombinant PfM18AAP, H-Glu-NHMec fluorogenic cleavage | inhibition, % at 7.35 µM | 290,000 compounds, 1.2% hits | AID 1822;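 active means inhibition above the campaign mean inhibition over all tested compounds plus 3 SD, cut at about 28% in these data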;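 further: 0% = plate median of test compound wells and 100% = 2 mM ZnCl2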
# PfG6PD inh: PfG6PD (Plasmodium falciparum) enzyme inhibition; PfGluPho enzyme, NADPH resazurin-diaphorase fluorescence; inhibition, % at 20 µM; 350,000 compounds, 0.78% hits;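 active means inhibition reaching at least a set limit at 20 µM in the primary screen, cut at about 59% in these data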;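 further: 0% = DMSO wells with substrate and 100% = DMSO wells lacking glucose-6-phosphate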
# PfM18AAP inh-2: PfM18AAP inhibition, confirmation. recombinant PfM18AAP, H-Glu-NHMec fluorogenic cleavage. inhibition, % at 7.35 µM. 2,400 compounds, 28% hits. AID 2170. shares compounds with PfM18AAP inh-1;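 active means mean inhibition over replicate wells above the hit cutoff set for the earlier primary screen, cut at about 29% in these data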;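 further: 0% = median of test compound wells and 100% = 2 mM ZnCl2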
# CTSL1 confirm: counter-screen for PFM18AAP inhibitors: confirmation of human cathepsin L inhibitors; AID 2178; 2,400 tested, under 10 active; inhibition, % at 5.96 µM; shares compounds with PfM18AAP inh-1; purified cathepsin L1, Z-Leu-Arg-MCA fluorescence;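 active means average inhibition across replicates above the hit cutoff set in the earlier primary screen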;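 further: 0% = median of test compound wells and 100% = Z-Phe-Ala-diazomethylketone 1 µM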
# Target sequence (P07711 whole entry, looked up): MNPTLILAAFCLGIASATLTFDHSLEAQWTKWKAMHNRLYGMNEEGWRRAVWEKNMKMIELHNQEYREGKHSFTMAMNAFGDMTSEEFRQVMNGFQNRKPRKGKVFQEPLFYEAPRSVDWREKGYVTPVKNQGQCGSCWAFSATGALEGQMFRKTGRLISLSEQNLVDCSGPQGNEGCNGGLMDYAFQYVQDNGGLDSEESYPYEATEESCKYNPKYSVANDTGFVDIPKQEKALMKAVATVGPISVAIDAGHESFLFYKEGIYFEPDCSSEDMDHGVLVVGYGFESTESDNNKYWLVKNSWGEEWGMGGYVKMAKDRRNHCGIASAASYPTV
# The depositor's hits bear a star; . = not tested or not shown; ! = not active in a repeat.
SMILES,Apaf-1 inh,EBNA-1 inhibitor,ZTA counter,UBC13 inh,PfM18AAP inh-1,PfG6PD inh,PfM18AAP inh-2,CTSL1 confirm
Nc1nncn1C(=O)CCCN1C(=O)c2ccccc2C1=O,0.9,3.4,-5.2,-9.3,44.1*,-15.1,47.4*,-12.5
NC(=O)/C(=C/c1ccco1)C(N)=S,14.6,-5.1,1.3,-5.3,42.1*,47.9,-14.6,-0.8
COc1cc(/C=N/Nc2ccc(C(=O)O)cc2)ccc1O,-17.2,1.1,-2.2,-3.5,50.5*,9.3,22.0,3.2
O=C(COC(=O)/C=C/c1ccc(S(=O)(=O)N2CCOCC2)cc1)NC1CCCCCCC1,3.3,0.1,15.6,6.5,3.5,-7.3,.,.
CN(Cc1ccc(C(C)(C)C)cc1)C(=O)Cc1ccc(S(=O)(=O)N2CCOCC2)s1,16.3,.,-10.0,18.2,.,17.2,.,.
COc1cc(OC)cc(C(=O)/C=C2\Sc3ccccc3N2C)c1,2.2,-2.4,2.8,5.8,46.7*,9.5,-47.6,0.3
Cc1cc(C(=O)N/N=C/c2cccc3ccccc23)c(C)o1,22.8,-14.1,4.8,-5.1,3.0,8.9,.,.
O=c1c2ccccc2c(/C=N/n2cnnc2)c(O)n1-c1ccccc1F,-4.5,-4.2,-0.8,3.3,.,14.4,.,.
CCN1C(=O)/C(=C2\C=Cc3ccccc3N2CC)SC1=S,33.0,2.8,-1.3,-330.2,2.8,1.2,.,.
CCOC(=O)C1CCN(C(=O)Cn2nc(C)n3nc(-c4ccc(CC)cc4)cc3c2=O)CC1,18.7,-10.3,-13.6,-1.3,-5.8,-5.4,.,.
COc1ccccc1C(C)NC(=O)CCOc1cccc(C)c1 (stereo unspecified),-3.4,-0.7,2.1,-1.1,-0.6,-17.7,.,.
COC(=O)c1c(NC(=O)c2ccccc2)sc2c1CC(C)(C)NC2(C)C,9.9,-3.3,0.6,27.6,-0.7,-14.6,.,.
COc1cc(C(C)=O)ccc1OCC(=O)N1CCCC1c1ccc2c(c1)OCCCO2 (stereo unspecified),.,.,.,.,.,9.7,.,.
Nc1ccc(C(=O)O)c(O)c1,-13.3,7.8,7.4,-79.0,32.5*!,27.9,-22.7,-1.2
Cc1nc2cc(NC(=O)Nc3ccc(Br)cc3)ccc2o1,-9.8,12.7,19.4,-2.5,-1.1,16.9,.,.
C#CCN1N=C(c2ccc(C)cc2)CSC1=O,-10.1,-7.5,0.3,-4.5,.,-2.9,.,.
O=C(OCC(=O)N1CCC(Cc2ccccc2)CC1)c1ccc(CO)cc1,-9.6,.,5.7,3.1,.,5.9,.,.
CCN(CC)c1ccc(-n2c(C)cc(C=O)c2C)cc1,11.1,-0.2,-13.7,-1.3,33.2*,10.7,-46.9,0.0
CC(=O)NNc1nc2ccccc2s1,-5.8,7.6,-7.9,4.4,50.8*,-3.1,16.4,1.6
COCCCN1C(=O)C(CC(=O)NCCCCc2ccccc2)CC(C(=O)N2CCOCC2)=C1C (stereo unspecified),.,.,.,.,.,-20.2,.,.
C/C(=N\NC(=O)c1cccc(N/N=C(\C)c2ccco2)c1)c1ccco1,.,.,.,.,10.2,18.2,.,.
O=C(CSc1ncn[nH]1)CSc1ncn[nH]1,-10.9,3.7,0.1,-1.4,47.5*,5.8,18.8,-8.1
COc1ccc(NC(=S)c2ccc3ccccc3n2)cc1,14.6,7.5,1.6,-2.1,47.3*,57.0,4.2,-4.8
Cc1ccc(S(=O)(=O)/C(C#N)=C/c2c(N3CCC(C(N)=O)CC3)nc3ccccn3c2=O)cc1,-1.7,4.8,3.2,3.2,-3.5,-2.8,.,.
Cc1ccc(C(=O)Nn2cnnc2)cc1[N+](=O)[O-],-1.7,2.7,-24.7,3.1,42.8*,-6.4,38.9*,-4.5
O=C1/C(=C/c2cccnc2)SC(=S)N1Nc1ccccc1,3.7,-9.8,-9.1,-5.2,36.8*,-6.6,20.1,4.1
COc1cccc(N2C(=O)CC(N3CCN(CCN=CC4=C(O)CC(C)(C)CC4=O)CC3)C2=O)c1 (stereo unspecified),-5.9,5.5,8.1,3.0,-5.2,6.4,.,.
CC1CCCC(C)N1/N=C/c1ccc(C#N)cc1 (stereo unspecified),-2.7,-1.0,-24.1,0.0,-2.0,0.6,.,.
C/C(=N\Nc1ccc2nncn2n1)c1ccc(Br)s1,-5.3,5.2,13.4,-1.5,50.3*,1.4,-29.2,3.0
